From PubChem
Many of the other results were omitted from the sample, so hits are more common in it than they were.
PGC1a Ac signal – raises PGC1a acetylation signal in U2OS cells | 350,000 compounds, 0.21% hits | U2OS PGC1a acetylation AlphaScreen, overnight | activation, % at 15.6 µM;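 active means every replicate reaching activation of at least 50%, whatever the mean replicate activation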;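 further: hits raise the AlphaScreen acetylation signal above neutral controls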
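Test system: U2OS cells expressing flag-PGC1a plus GCN5; Amount: 7000 U2OS cells per well; Compound: single test concentration per compound; Incubation: compound overnight at 37 °C, each detection step 1 h RT; Signal: AlphaScreen lysate read.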
Hits are given with their value; 0 = inactive.

SMILES	PGC1a Ac signal
C#CCN(C[C@@H]1[C@@H](OC(=O)Nc2cccs2)[C@@H](OC(=O)Nc2cccs2)Cn2c(=O)ccc(=O)n21)S(=O)(=O)c1ccc(C)cc1	0
O=[N+]([O-])c1ccc(/C=N/n2c(CO)nc3ccccc32)s1	53
Cc1cccc(N(CC(=O)NC(C)(C)C)C(=O)CNC(=O)c2cccs2)c1	0
Cc1nc(SCC(=O)OCc2ccccc2)c(C#N)c(-c2ccccc2)c1C(=O)Nc1ccccc1	56.9
C[C@@H]1CN([C@H](C)CO)C(=O)c2cc(NC(=O)CCCCCC(=O)Nc3ccccc3N)ccc2O[C@H]1CN(C)S(=O)(=O)c1ccc(Cl)cc1	0
Cc1nnc2sc(-c3ccc(NC(=O)c4ccc(-c5ccc(Cl)cc5Cl)o4)cc3)nn12	98
Cc1cc2c(c(/C=C/C(=O)c3ccccc3)c1)OC1(C=C2)Oc2ccccc2C(=O)N1C (stereo not drawn)	0
COc1ccc(S(=O)(=O)N(C)C[C@@H]2Oc3cc(C#CC4CC4)ccc3S(=O)(=O)N([C@H](C)CO)C[C@H]2C)cc1	59
CC(=O)Nc1ccc(OS(=O)(=O)c2ccc(C)cc2C)cc1	0
Cc1cc(C)cc(N(CC(=O)NC2CC3CCC2C3)S(C)(=O)=O)c1 (stereo not drawn)	83
COc1ccc(C#Cc2c(-c3ccccc3)n(-c3ccccc3)c3ccc(CO)cc23)cc1	71
O=C(CC1CC1)N[C@H]1CC[C@H](CCNS(=O)(=O)c2ccc(Cl)cc2)O[C@H]1CO	0
Cc1cc(C)n2c(SCC(=O)NCc3ccco3)nnc2n1	63
CC(=O)Nc1ccc(NC(=O)c2cc(=O)c3ccccc3o2)cc1	0
COc1cccc(-c2ccc(C3[C@@H]4CN(Cc5cccc(F)c5)C[C@H]3N4)cc2)c1 (stereo partly drawn)	0
Cc1cccc(CC2CC(=O)N(C3CCCCC3)C2=O)c1 (stereo not drawn)	0
O=C(N/N=C/c1cccc([N+](=O)[O-])c1)C1COc2ccccc2O1 (stereo not drawn)	188
COc1cnc(-c2ccccn2)nc1Sc1ccc(C)cc1	0
CC(C)NC(=O)N(C)C[C@H]1OCCCC[C@@H](C)Oc2ccc(NC(=O)CCCN(C)C)cc2C(=O)N([C@@H](C)CO)C[C@@H]1C	0
Cc1ccc(O)c(/C=N/NC(=O)CN2CCCC2)c1	0
CCCCC(=O)Nc1ccc(NC(=O)c2cccs2)cn1	0
C[C@@H]1CN([C@H](C)CO)C(=O)c2cc(-c3ccccc3)cnc2O[C@H]1CN(C)C(=O)Cc1ccccn1	0
O=C(C[C@H]1CC[C@@H](NS(=O)(=O)c2ccc(F)cc2)[C@H](CO)O1)N1CCN(c2ccccc2)CC1	0
Cc1cccc(S(=O)(=O)N(C)C[C@@H]2OCc3cn(nn3)CCCC(=O)N([C@@H](C)CO)C[C@H]2C)c1	0
C[C@@H]1CN([C@@H](C)CO)C(=O)c2c(c3ccccc3n2C)-c2ccccc2CO[C@@H]1CN(C)C(=O)[C@H](C)c1ccccc1	115
SMILES	PGC1a Ac signal
Cc1ccc(CNn2cnnc2SCC(=O)NC(C)(C)C)cc1	0
CSCCC(NC(=O)OC(C)(C)C)C(=O)Oc1ccc2c(=O)c(-c3ccc4c(c3)OCCO4)coc2c1 (stereo not drawn)	73
CC(C)(C)c1ccc(C(=O)NCCN2CCOCC2)cc1	0
O=S(=O)(c1ccc(NC(=S)NCc2cccnc2)cc1)N1CCCCC1	89
Cc1cc(C)n(C/C=C/Cn2nc(C)cc2C)n1	0
C=C1C(=O)O[C@H]2[C@@H]1CC/C(CO)=C\CC[C@@]1(C)O[C@@H]21	61
Cc1ccc(S(=O)(=O)N2C[C@@H]3N[C@H](C2)[C@@H]3c2ccc(-c3cccc(C)c3)cc2)cc1	66
Cc1ccc(O)c(NC(=O)c2ccc3c(c2)C(=O)N(CC(C)C)C3=O)c1	0
C[C@H](CO)N1C[C@H](C)[C@@H](CN(C)CC2CC2)Oc2cc(-c3cccnc3)ccc2S1(=O)=O	0
CCOC(=O)c1c(CN2CCN(CC#N)CC2)n(C)c2cc(Br)c(OC)cc12	69
Cc1ccccc1OCC(=O)N/N=C/c1cc2ccccc2nc1Cl	59
C[C@@H]1CN([C@@H](C)CO)C(=O)CCCn2nncc2CO[C@H]1CN(C)S(=O)(=O)c1ccc(Cl)cc1	0
C/C(=C\C(=O)N1CCc2ccccc21)C(=O)O	60
O=C(Nc1nc2ccccc2[nH]1)c1ccc(Cl)c(S(=O)(=O)N2CCCC2)c1	0
Cc1cccc(NC(=O)CNC(=O)Cn2ncc(Cl)c(Cl)c2=O)c1C	0
CCCS(=O)(=O)c1nnnn1-c1cccc(OC)c1	72.8
O=C(N=Nc1c(O)[nH]c2ccccc12)c1cc(-c2cccs2)[nH]n1	0
CC(C)C(NC(=O)c1ccc(C(C)(C)C)cc1)C(=O)O (stereo not drawn)	0
CC(C)(C)S(=O)N1Cc2cc(C(=O)NCc3ccc(Oc4ccccc4)cc3)nc(-c3cccc(-c4cc5ccccc5o4)c3)c2[C@H]1CCO (stereo partly drawn)	62
CC(C)(c1ccccc1)c1ccc(OCCCNCCO)cc1	88
N#CCc1ccc(NC(=O)/C=C/c2ccc([N+](=O)[O-])o2)cc1	299
CO[C@H]1CN(C)C(=O)c2cc(NS(C)(=O)=O)ccc2OC[C@@H](C)N(C(=O)CC2CC2)C[C@H]1C	0
CCC(=O)N[C@H]1CC[C@H](CC(=O)OC)O[C@H]1CO	0
CC(C)(C)NCCC(O)c1cc(C(F)(F)F)nc2c(C(F)(F)F)cccc12 (stereo not drawn)	70
COc1cccc(-n2c(-c3cccc(S(=O)(=O)N(C)C)c3)n[nH]c2=S)c1	0
SMILES	PGC1a Ac signal
Cc1cc(C)c(NC(=O)c2ccc(S(=O)(=O)N(C)C)cc2)c(C)n1	0
CSCC[C@H](NC(=O)c1ccc(Br)o1)c1nnc2ccccn12	0
O=C1Nc2ccccc2N=C(c2ccccc2)C1N(Cc1ccc(F)cc1)C(=O)c1cccnc1 (stereo not drawn)	0
Cc1cccc(C)c1NC(=O)C(NC(=O)c1ccccn1)c1ccc([N+](=O)[O-])cc1 (stereo not drawn)	0
Cc1ccccc1NC(=O)CC1c2ccccc2CC(C)(C)N1C (stereo not drawn)	0
O=C(Nc1ccc([N+](=O)[O-])cn1)c1ccc(Br)o1	0
O=C(COC(=O)C1CC2CCCC(C1)C2=O)Nc1ccc(F)c(Cl)c1 (stereo not drawn)	0
CC1C(=O)CCCCCCCCCC2C1(N1CCOCC1)CS2(=O)=O (stereo not drawn)	61
CC(=O)N(c1ccccc1)c1nnc(-c2cnc(C)cn2)s1	0
CS(=O)(=O)N1CCCC(C(=O)NCc2ccccn2)C1 (stereo not drawn)	0
Fc1cccc(CN2C[C@@H]3N[C@H](C2)C3c2ccc(/C=C/c3ccccc3)cc2)c1 (stereo partly drawn)	66
CCOc1ccc(NC(=O)c2cccc3c2C(=O)N(CCOC)C3)cc1	94
CC(=O)Nc1ccc(S(=O)(=O)N2CCN(c3ccccn3)CC2)cc1	0
O=C(CCl)NCc1cc(-c2ccc(Cl)cc2)no1	52
COc1ccc(C)cc1NC(=O)C1CCCN(S(=O)(=O)c2cccs2)C1 (stereo not drawn)	0
CCc1c(C)nc(SCC(=O)Nc2ccc3c(c2)OCCO3)[nH]c1=O	0
COC(=O)C1=CN(Cc2ccc(OC)c(OC)c2)C=C(C(=O)OC)C1c1cccc(O)c1	0
CSc1nc2c(c(=O)[nH]c(=O)n2C)n1Cc1ccccc1	0
COc1ccc(C(=O)Sc2nncc3ccccc23)cc1	0
